Experimental data published in ChEMBL document CHEMBL3992536, “Discovery of a Novel Series of Orally Bioavailable and CNS Penetrant Glucagon-like Peptide-1 Receptor (GLP-1R) Noncompetitive Antagonists Based on a 1,3-Disubstituted-7-aryl-5,5-bis(trifluoromethyl)-5,8-dihydropyrimido[4,5-d]pyrimidine-2,4(1H,3H)-dione Core” (J Med Chem, 2017).
One block for each compound: values may come before it. The source made the active and inactive calls. The rule behind the calls is not given here.

Assays:
Cytochrome P450 3A4 = Cytochrome P450 3A4 (Homo sapiens, UniProt P08684); assay: Inhibition of CYP3A4 in human liver microsomes using midazolam as substrate preincubated for 15 mins followed by NADPH addition measured after 8 mins by LC-MS/MS analysis; assay type: ADME
Chain of Cytochrome P450 3A4 (P08684 whole entry): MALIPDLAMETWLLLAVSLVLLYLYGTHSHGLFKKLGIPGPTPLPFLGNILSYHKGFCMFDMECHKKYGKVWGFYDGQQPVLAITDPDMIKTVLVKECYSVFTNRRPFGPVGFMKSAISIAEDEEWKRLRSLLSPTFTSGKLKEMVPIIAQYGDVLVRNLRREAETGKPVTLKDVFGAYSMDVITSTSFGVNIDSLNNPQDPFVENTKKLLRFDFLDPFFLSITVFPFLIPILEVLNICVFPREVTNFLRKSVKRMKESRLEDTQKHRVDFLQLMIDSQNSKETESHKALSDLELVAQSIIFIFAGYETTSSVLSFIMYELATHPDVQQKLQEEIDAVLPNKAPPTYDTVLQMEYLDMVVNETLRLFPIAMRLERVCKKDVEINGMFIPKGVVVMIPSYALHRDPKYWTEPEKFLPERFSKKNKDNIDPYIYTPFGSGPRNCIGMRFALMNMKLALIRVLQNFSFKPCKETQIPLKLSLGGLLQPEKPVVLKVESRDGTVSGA

[1] = Volume of distribution at steady state in Sprague-Dawley rat at 1 mg/kg, iv or 3 mg/kg via oral gavage by LC-MS/MS analysis; assay type: ADME, organism-based; conditions: in vivo, read-out: Vdss
How it was run: (§1)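 Rat PK study with dosing at 1 mg/kg iv and 3 mg/kg po. The study reports plasma clearance (mL min⁻¹ kg⁻¹), t1/2 (min), Vss (L/kg) and oral bioavailability F (%).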

[2] = biological target: T1, Glucagon-like peptide 1 receptor (Homo sapiens, UniProt P43220); assay: Antagonist activity at human GLP-1R expressed in TREx293 cells co-expressing cAMP sensitive luciferase assessed as inhibition of exendin-4-induced cAMP accumulation after 90 mins by GloSensor cAMP assay; assay type: functional, cell-based
T1 sequence (P43220 whole entry): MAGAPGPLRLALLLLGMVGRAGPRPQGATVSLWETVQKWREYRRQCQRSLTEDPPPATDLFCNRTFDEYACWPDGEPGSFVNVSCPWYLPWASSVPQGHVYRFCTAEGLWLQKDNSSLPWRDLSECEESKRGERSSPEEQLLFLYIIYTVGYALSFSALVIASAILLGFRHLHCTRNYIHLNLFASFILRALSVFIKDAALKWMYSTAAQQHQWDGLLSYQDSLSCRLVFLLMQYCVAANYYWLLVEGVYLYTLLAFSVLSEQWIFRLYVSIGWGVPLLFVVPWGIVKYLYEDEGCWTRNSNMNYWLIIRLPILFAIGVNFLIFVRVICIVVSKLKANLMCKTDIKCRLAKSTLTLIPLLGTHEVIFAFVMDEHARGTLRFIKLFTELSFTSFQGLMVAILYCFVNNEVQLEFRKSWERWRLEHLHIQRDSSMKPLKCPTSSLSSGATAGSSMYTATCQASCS
How it was run: (§2)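 GloSensor cAMP luminescence read-out in TREx293 HEK cells expressing GLP-1R. IC50 and pIC50 come from the concentration–response curves. n = 3, reported as average ± SEM.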

[3] = Half life in Sprague-Dawley rat at 1 mg/kg, iv or 3 mg/kg via oral gavage by LC-MS/MS analysis; assay type: ADME, organism-based; conditions: in vivo; how it was run: as §1
Glucagon receptor = Glucagon receptor (Homo sapiens, UniProt P47871); assay: Antagonist activity at glucagon receptor (unknown origin)
Chain of Glucagon receptor (P47871 whole entry, the tested form may be a part): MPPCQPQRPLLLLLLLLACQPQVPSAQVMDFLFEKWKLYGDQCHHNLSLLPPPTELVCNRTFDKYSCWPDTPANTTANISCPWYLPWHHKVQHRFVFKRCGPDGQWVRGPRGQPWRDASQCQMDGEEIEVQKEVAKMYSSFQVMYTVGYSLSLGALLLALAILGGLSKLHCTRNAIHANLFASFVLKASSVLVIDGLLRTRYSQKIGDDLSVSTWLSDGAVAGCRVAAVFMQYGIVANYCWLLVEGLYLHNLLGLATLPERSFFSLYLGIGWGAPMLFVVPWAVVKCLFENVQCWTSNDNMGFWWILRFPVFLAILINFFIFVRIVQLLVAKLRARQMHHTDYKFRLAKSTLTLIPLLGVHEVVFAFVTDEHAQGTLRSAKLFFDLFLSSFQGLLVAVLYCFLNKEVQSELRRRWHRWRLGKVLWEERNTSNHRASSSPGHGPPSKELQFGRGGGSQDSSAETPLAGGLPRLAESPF

[4] = biological target: T1, Glucagon-like peptide 1 receptor; assay: Non-competitive antagonism/negative allosteric modulation of human GLP-1R expressed in TREx293 cells co-expressing cAMP sensitive luciferase assessed as inhibition of fixed concentration of GLP1 (7 to 36 residues) amide-induced cAMP accumulation by measuring decrease in GLP-1 maximum response at 0.3 to 10 uM after 90 mins by GloSensor cAMP assay; assay type: functional, cell-based
How it was run: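 A full GLP-1 (7−36) amide concentration–response curve is run in GLP-1R TREx293 HEK cells with GloSensor cAMP detection. It is repeated in the presence of increasing fixed concentrations of antagonist, and the decrease in the GLP-1 maximal response is followed. n = 3.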

[5] = biological target: T2, Glucagon-like peptide 1 receptor (Mus musculus) (UniProt O35659); assay: Antagonist activity at GLP-1R in C57BL/6J mouse primary islets assessed as inhibition of exendin-4-induced increase in glucose-stimulated insulin secretion at 1 uM after 60 mins by radio-immunoassay
T2 sequence (whole entry): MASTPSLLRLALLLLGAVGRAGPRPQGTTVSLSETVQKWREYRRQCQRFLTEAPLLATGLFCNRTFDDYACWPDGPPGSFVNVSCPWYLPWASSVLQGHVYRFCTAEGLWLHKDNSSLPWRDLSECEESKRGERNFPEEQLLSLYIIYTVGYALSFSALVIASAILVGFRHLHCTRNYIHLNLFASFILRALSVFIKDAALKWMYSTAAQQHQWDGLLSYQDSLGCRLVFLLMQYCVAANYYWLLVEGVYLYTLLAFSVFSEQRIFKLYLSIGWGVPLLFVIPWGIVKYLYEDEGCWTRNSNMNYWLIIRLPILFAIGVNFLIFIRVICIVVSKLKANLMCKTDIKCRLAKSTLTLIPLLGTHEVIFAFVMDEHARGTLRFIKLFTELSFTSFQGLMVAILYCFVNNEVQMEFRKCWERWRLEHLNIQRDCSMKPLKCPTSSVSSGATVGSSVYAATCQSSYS

[6] = biological target: T1, Glucagon-like peptide 1 receptor; assay: Antagonist activity at human GLP-1R expressed in TREx293 cells co-expressing cAMP sensitive luciferase assessed as inhibition of exendin-4-induced cAMP accumulation after 90 mins by GloSensor cAMP assay relative to GLP-1; assay type: functional, cell-based
How it was run: (§3)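 TREx293 HEK cells expressing GLP-1R, GloSensor cAMP read-out. The minimum response is expressed as % of the GLP-1 response (GLP-1 min). n = 3, average ± SEM.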

[7] = Ratio of drug level in Sprague-Dawley rat brain to plasma at 3 mg/kg via oral gavage after 1 hr by LC-MS/MS analysis; assay type: ADME, organism-based
How it was run: (§4)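 Rat distribution study: single 3 mg/kg oral dose. Plasma (ng/mL) and brain concentrations are measured at 1 h, and brain/plasma Kp is calculated from them.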

[8] = Fraction unbound in rat plasma at 5 uM after 4 hrs by LC-MS/MS based equilibrium dialysis method; assay type: ADME, cell-free
[9] = Drug uptake in Sprague-Dawley rat brain at 3 mg/kg via oral gavage after 1 hr by LC-MS/MS analysis; assay type: ADME, organism-based; conditions: read-out: Drug uptake; how it was run: as §4
[10] = Plasma clearance in Sprague-Dawley rat at 1 mg/kg, iv or 3 mg/kg via oral gavage by LC-MS/MS analysis; assay type: ADME, organism-based; how it was run: as §1
Cytochrome P450 2D6 = Cytochrome P450 2D6 (Homo sapiens, UniProt P10635); assay: Inhibition of CYP2D6 in human liver microsomes using dextromethorphan as substrate preincubated for 15 mins followed by NADPH addition measured after 8 mins by LC-MS/MS analysis; assay type: ADME
Chain of Cytochrome P450 2D6 (P10635 whole entry): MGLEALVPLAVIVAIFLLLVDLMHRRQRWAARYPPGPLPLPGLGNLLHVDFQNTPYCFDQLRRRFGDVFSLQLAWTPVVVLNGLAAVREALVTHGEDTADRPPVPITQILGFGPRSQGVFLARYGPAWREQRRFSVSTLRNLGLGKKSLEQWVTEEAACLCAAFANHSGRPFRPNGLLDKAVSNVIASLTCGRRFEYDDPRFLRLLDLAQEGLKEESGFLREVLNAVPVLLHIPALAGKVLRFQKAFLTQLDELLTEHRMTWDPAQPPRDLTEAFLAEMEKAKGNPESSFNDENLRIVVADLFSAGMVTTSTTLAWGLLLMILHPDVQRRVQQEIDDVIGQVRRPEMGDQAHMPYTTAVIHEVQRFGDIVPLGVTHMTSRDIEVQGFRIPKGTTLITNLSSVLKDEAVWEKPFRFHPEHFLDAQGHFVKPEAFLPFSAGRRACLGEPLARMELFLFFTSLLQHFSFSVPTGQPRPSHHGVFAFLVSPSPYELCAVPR

[11] = Drug uptake in Sprague-Dawley rat plasma at 3 mg/kg via oral gavage after 1 hr by LC-MS/MS analysis; assay type: ADME, organism-based; how it was run: as §4
[12] = biological target: T1, Glucagon-like peptide 1 receptor; assay: Antagonist activity at human GLP-1R expressed in TREx293 cells co-expressing cAMP sensitive luciferase assessed as inhibition of GLP1 (7 to 36 residues) amide-induced cAMP accumulation after 90 mins by GloSensor cAMP assay relative to GLP-1; assay type: functional, cell-based; how it was run: as §3
Cytochrome P450 2C9 = Cytochrome P450 2C9 (Homo sapiens, UniProt P11712); assay: Inhibition of CYP2C9 in human liver microsomes using diclofenac as substrate preincubated for 15 mins followed by NADPH addition measured after 8 mins by LC-MS/MS analysis; assay type: ADME
Chain of Cytochrome P450 2C9 (P11712 whole entry, the tested form may be a part): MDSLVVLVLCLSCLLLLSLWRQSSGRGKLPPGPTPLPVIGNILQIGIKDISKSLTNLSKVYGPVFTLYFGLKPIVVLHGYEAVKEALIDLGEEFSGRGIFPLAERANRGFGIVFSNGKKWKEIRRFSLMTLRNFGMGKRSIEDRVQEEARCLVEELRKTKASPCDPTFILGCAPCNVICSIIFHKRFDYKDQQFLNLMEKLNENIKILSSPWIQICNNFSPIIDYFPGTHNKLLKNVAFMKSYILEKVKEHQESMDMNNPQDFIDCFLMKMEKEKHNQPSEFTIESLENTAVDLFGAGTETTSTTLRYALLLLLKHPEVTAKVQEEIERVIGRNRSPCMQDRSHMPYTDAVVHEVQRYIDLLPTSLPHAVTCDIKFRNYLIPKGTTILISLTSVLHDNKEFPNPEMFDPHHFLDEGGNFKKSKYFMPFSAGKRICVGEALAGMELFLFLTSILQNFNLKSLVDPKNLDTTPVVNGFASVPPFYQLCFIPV

[13] = biological target: T1, Glucagon-like peptide 1 receptor; assay: Antagonist activity at human GLP-1R expressed in TREx293 cells co-expressing cAMP sensitive luciferase assessed as inhibition of GLP1 (7 to 36 residues) amide-induced cAMP accumulation after 90 mins by GloSensor cAMP assay; assay type: functional, cell-based; how it was run: as §2
[14] = Fraction unbound in human plasma at 5 uM after 4 hrs by LC-MS/MS based equilibrium dialysis method; assay type: ADME, cell-free
Cytochrome P450 1A2 = biological target: T3, Cytochrome P450 1A2 (Homo sapiens, UniProt P05177); assay: Inhibition of CYP1A2 in human liver microsomes using phenacetin as substrate preincubated for 15 mins followed by NADPH addition measured after 8 mins by LC-MS/MS analysis; assay type: ADME
T3 sequence (P05177 whole entry): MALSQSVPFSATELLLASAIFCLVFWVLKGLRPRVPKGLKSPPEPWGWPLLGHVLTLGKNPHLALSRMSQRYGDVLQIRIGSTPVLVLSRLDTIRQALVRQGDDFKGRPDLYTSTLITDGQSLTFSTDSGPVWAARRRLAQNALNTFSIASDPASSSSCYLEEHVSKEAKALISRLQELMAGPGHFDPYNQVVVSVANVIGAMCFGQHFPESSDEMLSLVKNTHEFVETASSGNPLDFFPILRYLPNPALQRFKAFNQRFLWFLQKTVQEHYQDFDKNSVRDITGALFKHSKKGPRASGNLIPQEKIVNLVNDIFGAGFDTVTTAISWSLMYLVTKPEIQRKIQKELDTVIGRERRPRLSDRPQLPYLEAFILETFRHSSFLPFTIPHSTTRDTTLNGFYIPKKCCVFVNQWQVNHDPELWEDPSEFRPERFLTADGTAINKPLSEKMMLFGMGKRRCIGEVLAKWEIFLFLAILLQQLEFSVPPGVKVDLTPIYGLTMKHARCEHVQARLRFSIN

[15] = Oral bioavailability in Sprague-Dawley rat at 3 mg/kg via gavage by LC-MS/MS analysis; assay type: ADME, organism-based; conditions: in vivo; how it was run: as §1
Rattus norvegicus [16] = assay: Decrease in blood insulin level in Sprague-Dawley rat at 10 mg/kg, po pretreated for 30 mins followed by glucose challenge measured up to 150 mins by oral glucose tolerance test; assay type: functional, organism-based
How it was run: (§5)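 OGTT in male Sprague-Dawley rats with surgically implanted carotid cannulae, randomized to compound (10 mg/kg po) or vehicle. Dosing is 30 min before a 2 g/kg glucose gavage at time 0. Carotid blood is sampled at intervals for whole blood glucose and insulin.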

Rattus norvegicus [17] = assay: Increase in blood glucose level in Sprague-Dawley rat at 10 mg/kg, po pretreated for 30 mins followed by glucose challenge measured up to 150 mins by oral glucose tolerance test; assay type: functional, organism-based; how it was run: as §5
[18] = biological target: T1, Glucagon-like peptide 1 receptor; assay: Antagonist activity at GLP-1R (unknown origin)

Structure (SMILES): Cn1c2c(c(=O)n(C)c1=O)C(C(F)(F)F)(C(F)(F)F)N=C(c1cccc([N+](=O)[O-])c1)N2
IC50 (Cytochrome P450 3A4): > 30 µM
Vd [1]: 0.22 L/kg
IC50 [2]: 690 nM
half-life [3]: 42 min
IC50 (Glucagon receptor): > 30 µM
inhibition [4]: Dose-dependent effect
inhibition [5]: Active
Emin [6]: 15.5%
Kp at 1 h [7]: 0.02
fraction unbound at 4 h, 5 µM [8]: 0.005
concentration at 1 h [9]: 2.4 ng/g
clearance [10]: 3.64 mL/min/kg
IC50 (Cytochrome P450 2D6): 21.2 µM
concentration at 1 h [11]: 76.7 ng/mL
Emin [12]: 16.4%
IC50 (Cytochrome P450 2C9): 470 nM
IC50 [13]: 610 nM
fraction unbound at 4 h, 5 µM [14]: 0.005
IC50 (Cytochrome P450 1A2): 25 µM

Structure (SMILES): COc1cccc(C2=NC(C(F)(F)F)(C(F)(F)F)c3c(n(CC(C)C)c(=O)[nH]c3=O)N2)c1
IC50 [2]: 7200 nM
Emin [6]: 26.4%
Emin [12]: 22.7%
IC50 [13]: 7200 nM

Structure (SMILES): COc1ccc2c(c1)N(c1ccccc1F)C(=O)[C@@]2(CCC(=O)O)NC(=O)c1cc2ccccc2cn1
IC50 [18]: 21 µM

Further compounds by falling IC50 [2], results first:

IC50 (Cytochrome P450 3A4): 16.4 µM
Vd [1]: 0.69 L/kg
IC50 [2]: 5800 nM
half-life [3]: 145 min
IC50 (Glucagon receptor): > 30 µM
Emin [6]: 23.9%
Kp at 1 h [7]: 0.03
fraction unbound at 4 h, 5 µM [8]: 0.002
concentration at 1 h [9]: 37.1 ng/g
clearance [10]: 36.4 mL/min/kg
IC50 (Cytochrome P450 2D6): 8.13 µM
concentration at 1 h [11]: 1140 ng/mL
bioavailability [15]: 100%
Emin [12]: 16.8%
IC50 (Cytochrome P450 2C9): 3780 nM
IC50 [13]: 5900 nM
fraction unbound at 4 h, 5 µM [14]: 0.003
IC50 (Cytochrome P450 1A2): > 30 µM
Structure (SMILES): COc1cccc(C2=NC(C(F)(F)F)(C(F)(F)F)c3c(n(-c4ccc(Cl)cc4)c(=O)[nH]c3=O)N2)c1

IC50 [2]: 1500 nM
Emin [6]: 32%
Emin [12]: 36.2%
IC50 [13]: 1300 nM
Structure (SMILES): O=c1[nH]c(=O)n(Cc2ccccc2)c2c1C(C(F)(F)F)(C(F)(F)F)N=C(c1cccs1)N2

IC50 (Cytochrome P450 3A4): > 30 µM
Vd [1]: 3.57 L/kg
IC50 [2]: 690 nM
half-life [3]: 587 min
IC50 (Glucagon receptor): > 30 µM
inhibition [4]: Dose-dependent effect
inhibition [5]: Active
Emin [6]: 19.7%
Kp at 1 h [7]: 1.45
fraction unbound at 4 h, 5 µM [8]: 0.011
concentration at 1 h [9]: 65.1 ng/g
clearance [10]: 4.79 mL/min/kg
IC50 (Cytochrome P450 2D6): > 30 µM
concentration at 1 h [11]: 45 ng/mL
bioavailability [15]: 50%
Emin [12]: 20.9%
IC50 (Cytochrome P450 2C9): 410 nM
IC50 [13]: 650 nM
fraction unbound at 4 h, 5 µM [14]: 0.007
IC50 (Cytochrome P450 1A2): 4.01 µM
Structure (SMILES): Cn1c2c(c(=O)n(C)c1=O)C(C(F)(F)F)(C(F)(F)F)NC(c1ccc(Cl)cc1)=N2
Activity (Rattus norvegicus [16]): Active
Activity (Rattus norvegicus [17]): Active
